Consider 13 compounds from PubChem BioAssay.

Assay [1] is described as follows: inhibitors of TNFa-induced NFkB p65 translocation, primary screen, imaging, HUVEC, MLSMR starter and 10KST1 sets (AID 438;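 active = inhibition above 20% together with a positive visual image hit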;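 also: compound added about 3h40 before a 20 min TNFalpha stimulation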;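 as to inhibition: signal is the nuclear over cytoplasmic p65 intensity ratio per well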). Particulars: HUVEC TNFa-induced p65 nuclear translocation; cell count: measured here: nuclei count (cytotoxicity indicator), at 2.08 µM; inhibition: at 2 µM, stronger effect = higher value, 0% TNFa-plus-vehicle, 100% no-TNFa wells.
Assay [2] in a line: inhibitors of mutant huntingtin aggregation, primary screen, imaging, exon1htt(103Q)mCFP cells, high-content imaging (AID 483;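 active = visual image review flags a hit and inhibition of aggregation exceeds 20%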;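 also: compound exposure lasted 3 days before fixation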;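 as to nuclei count: percent of the per-plate median nuclei count of sample wells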). The following applies: exon1htt(103Q)mCFP cell line, aggregate imaging, at 2 µM; inhibition of aggregation: stronger effect = higher value; nuclei count: measured here: cell count, toxicity.
The nature of assay [3]: inhibitors of E-selectin induction by TNFa, primary screen, imaging, HUVEC, immunofluorescence, MLSMR starter and 10KST1 sets (AID 487;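 active = visually confirmed hit in the image check and inhibition above 20%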;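 as to inhibition: signal is fraction of cell area covered by stained E-selectin grains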;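 as to nuclei count: 100% = median nuclei count of all wells on the same plate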). The following applies: HUVEC TNFalpha-induced E-selectin immunofluorescence imaging, at 2 µM; inhibition: stronger effect = higher value; nuclei count: measured here: cell number, toxicity.
In assay [4] the target is Voltage-gated potassium channel subunit beta-2 (Rattus norvegicus) (UniProt P62483). Briefly: KvBeta enzyme negative modulators, primary screen, biochemical, NADPH fluorescence (AID 622;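 active = fluorescence slope higher than the sample average by over 3 SD, cut at about -0.22 in these data, passing the limit was not always enough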;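 also: slope of raw intensity against log time taken from 70 to 1610 s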). The following applies: recombinant KvBeta, 4-cyanobenzaldehyde reduction, at 10 µM, stronger effect = higher value.
Voltage-gated potassium channel subunit beta-2 (Rattus norvegicus), sequence (P62483 whole entry, looked up): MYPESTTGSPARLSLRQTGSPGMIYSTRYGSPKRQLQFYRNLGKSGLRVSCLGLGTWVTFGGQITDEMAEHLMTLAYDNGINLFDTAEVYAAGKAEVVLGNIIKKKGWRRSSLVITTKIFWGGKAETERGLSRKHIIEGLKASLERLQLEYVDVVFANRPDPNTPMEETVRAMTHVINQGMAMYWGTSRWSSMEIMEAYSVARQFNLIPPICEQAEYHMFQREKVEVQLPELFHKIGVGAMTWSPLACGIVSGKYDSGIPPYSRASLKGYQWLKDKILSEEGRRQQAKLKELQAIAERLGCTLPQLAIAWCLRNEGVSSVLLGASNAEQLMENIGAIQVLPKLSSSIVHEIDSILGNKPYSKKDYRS
The target is the same in assay [5]. Description: KvBeta positive modulators, primary screen, biochemical, NADPH fluorescence (AID 623;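 active = NADPH fluorescence slope more negative than the mean of all samples by about 3 SD, 99.7% confidence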;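 also: fluorescence intensity change per second fitted from 20 to 320 s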). Particulars: Recombinant KvBeta, NADPH fluorescence decrease slope, 10 min; at 10 µM; stronger effect = lower value.
The target in assay [6] is Alpha-2C adrenergic receptor (Homo sapiens) (UniProt P18825). Description: modulators of alpha2C/GIRK thallium flux, primary screen, cell-based, HEK293 alpha2C/GIRK1/2 (AID 624).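 Also: slope of fluorescence ratio to pre-addition baseline per second over 15 to 24 s.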 Particulars: thallium flux BTC fluorescence, at 10 µM, actives lie on both sides.
Alpha-2C adrenergic receptor (Homo sapiens), sequence (P18825 whole entry, looked up): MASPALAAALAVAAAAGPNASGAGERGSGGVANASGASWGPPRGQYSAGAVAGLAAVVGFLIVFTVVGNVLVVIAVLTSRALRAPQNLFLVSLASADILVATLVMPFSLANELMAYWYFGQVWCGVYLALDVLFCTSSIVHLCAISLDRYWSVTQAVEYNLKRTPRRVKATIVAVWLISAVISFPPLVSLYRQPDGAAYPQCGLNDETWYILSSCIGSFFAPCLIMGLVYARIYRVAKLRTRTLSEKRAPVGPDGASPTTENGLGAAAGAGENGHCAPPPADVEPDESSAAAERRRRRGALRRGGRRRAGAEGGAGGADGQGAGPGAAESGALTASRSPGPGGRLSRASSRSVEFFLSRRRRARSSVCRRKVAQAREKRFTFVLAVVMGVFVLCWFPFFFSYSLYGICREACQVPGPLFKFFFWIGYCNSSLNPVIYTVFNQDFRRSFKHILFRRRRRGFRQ
Assay [7] in a line: inhibitors of larval lipid processing in zebrafish, primary screen, whole organism, PED6 fluorescence, gall bladder and intestine (AID 686;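 active = a full or partial loss of lipid-probe fluorescence in the fish gall bladder, intestine or both, judged by eye; inactive = no fluorescence loss, or compound toxic to the fish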;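 also: larvae 5 to 7 days old with five fish per well; signal comes from phospholipase A2 cleavage of quenched PED6 carried via bile; overnight exposure to compound and PED6 before scoring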). The following applies: Zebrafish larvae PED6 lipid processing, fluorescence scoring; screened at 20 µM (by protocol). The method in brief:
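Also added: quenched phospholipase substrate PED6, 100 nM final, ingested by larvae; System: zebrafish larvae, 5-7 d; Quantity: 5 larvae per well; Compound: 20 µM single dose; Schedule: overnight compound and PED6 incubation; Read-out: visual per-well fluorescence inhibition score; Measured by: By-eye fluorescence microscopy; Medium: E3.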

Assay [8] is described as follows: inhibitors of Sendai virus-induced IRF3 signaling, primary screen, TLR/RLR signaling modifier project, cell-based, Sendai virus stimulus, luciferase, 10K MLSCN set (AID 602276;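 active = inhibition at or above 50% at 10 µM; inactive = inhibition below 50%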;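 also: firefly luciferase from ISG56 promoter only with Renilla not read in this screen; 0% = Sendai virus plus DMSO and 100% = medium plus DMSO without virus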). The following applies: HEK293 RL24 IRF3 luciferase reporter, at 10 µM, stronger effect = higher value. (Reporter assays use an easily measured gene product as a stand-in for the process of interest.)

A short description of assay [9]: inhibitors of poly I:C-induced TLR3 signaling, primary screen, cell-based, poly I:C stimulus, luciferase, 10K MLSCN set (AID 602277;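 active = inhibition of the reporter signal at or above 50%; inactive = inhibition below 50%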). The following applies: HEK293-TLR3 RL24 IRF3 luciferase reporter, at 10 µM, stronger effect = higher value.

Each structure is given as a SMILES string. Calls of active or inactive are those of the source.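 The calls were made as follows, unless noted: active = fluorescence slope after compound addition differing from the mean of all screened samples at 99.7% confidence, in either direction; inactive = the rest.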

In general, inhibition refers to the change of the read-out against control, counted positive when it falls. Consider `Cc1cc(NC(=O)CSc2nc(C3CCCCC3)nc3ccccc23)no1`, for which, in assay [1], the cell count came out at 725. Also, the inhibition in assay [1] is -4.4% (inactive); in [3], -10.7% (inactive); in assay [8], 12.9% (inactive); in assay [9], 15.3% (inactive). In addition, the inhibition of aggregation in assay [2] is -20.3% (inactive). The nuclei count was 110% in [2] and 106% in assay [3]. In addition, the fluorescence slope in assay [4] is -0.378 (inactive). Moreover, the NADPH fluorescence slope in [5] was -5.4e-05 (inactive). Also, the slope in assay [6] is 0.00411 (inactive). For the same compound, in [7], the outcome was inactive.
As to `CC(=O)Nc1c(O)[nH]c2ccccc12`, in [1], the cell count was found to be 566. The inhibition in [1] is -25.9% (inactive); in assay [3], -5.9% (inactive); in [8], 10.4% (inactive); in [9] it was 16.8% (inactive). Further, in assay [2], the inhibition of aggregation was -9.8% (inactive). Also, the nuclei count in [2] was 98.9%; in [3], 102%. The fluorescence slope in assay [4] is -0.414 (inactive). Besides, the NADPH fluorescence slope in assay [5] is -5.4e-05 (inactive). In assay [6], the slope is 0.00575 (inactive). Besides, the compound was called inactive in [7].
`COc1ccc2c3c(c(=O)oc2c1OCC(N)=O)CCCC3`: the cell count in assay [1] was found to be 609. For the same compound, the inhibition was -3.8% (inactive) in assay [1], -29.2% (inactive) in [3], 14% (inactive) in assay [8] and 2.31% (inactive) in assay [9]. In addition, the inhibition of aggregation in assay [2] is -17.4% (inactive). Further, the nuclei count in [2] amounted to 111%; in assay [3] it was 102%. Also, the fluorescence slope in [4] was -0.0534 (active). Besides, in assay [5], the NADPH fluorescence slope is -8.5e-06 (inactive). Further, the slope in assay [6] is 0.00487 (inactive). Further, the compound was classed as inactive in assay [7].
For `COC(=O)c1sccc1NC(=O)c1ccco1`, in assay [1], the cell count is 474. Further, the inhibition was -11.9% (inactive) in assay [1], 19.6% (inactive) in [3], 2.56% (inactive) in [8] and -4.04% (inactive) in assay [9]. Moreover, the inhibition of aggregation in assay [2] is 8.2% (inactive). Further, the nuclei count in assay [2] came to 90.7%; in assay [3] it was 89.7%. Besides, in assay [4], the fluorescence slope was -0.44 (inactive). In [5], the NADPH fluorescence slope is -3.5e-05 (inactive). Moreover, the slope in [6] is 0.00438 (inactive). Besides, the outcome in assay [7] was “active; weak signal in gallbladder only”.
For `CCN(CC)S(=O)(=O)c1ccc2c(c1)nc(SCn1nnc3ccccc3c1=O)n2CC`, in [1], the cell count is 765. For the same compound, the inhibition in [1] was 6% (inactive); in assay [3], -114% (inactive); in assay [8], 15.4% (inactive); in assay [9], 11.9% (inactive). For the same compound, the inhibition of aggregation in [2] was 6.8% (inactive). For the same compound, the nuclei count stood at 94.2% in assay [2] and 129% in [3]. Also, the fluorescence slope in assay [4] is -0.433 (inactive). In assay [5], the NADPH fluorescence slope is -6.2e-05 (inactive). Further, the slope in [6] is 0.00509 (inactive). For the same compound, the compound was classed as inactive in assay [7].
Regarding `CCCNC(=O)c1cc(-c2ccco2)on1`, the cell count in assay [1] turned out to be 389. In addition, the inhibition in assay [1] is -3.9% (inactive); in [3], -11.4% (inactive); in [8], -19% (inactive); in assay [9], -154% (inactive). The inhibition of aggregation in assay [2] is -4.1% (inactive). For the same compound, the nuclei count amounted to 88.7% in assay [2] and 98.4% in assay [3]. The fluorescence slope in [4] was -0.39 (inactive). For the same compound, in [5], the NADPH fluorescence slope was -4.2e-05 (inactive). In assay [6], the slope was 0.0057 (inactive). Also, the result in assay [7] was inactive.
Regarding `Cc1ccc2[nH]c3c(c2c1)CN(C(=O)CN1CCN(c2cccc(C)c2C)CC1)CC3`, in [1], the cell count came out at 392. The inhibition in [1] was 6.2% (inactive); in [3], -86.9% (inactive); in [8] it was 22.6% (inactive); in assay [9] it was 24.6% (inactive). In assay [2], the inhibition of aggregation was 22.7% (inactive). The nuclei count in [2] was 75.3%; in [3], 111%. The fluorescence slope in [4] is -0.306 (inactive). Moreover, the NADPH fluorescence slope in [5] was -2.6e-05 (inactive). For the same compound, the slope in [6] is 0.00467 (inactive). For the same compound, the compound was classed as inactive in [7].
As for `O=C(CSc1nnc(-c2ccco2)n1CC1CCCO1)N1CCCCC1` (stereo unspecified), the cell count in [1] came out at 375. The inhibition in assay [1] was 1.4% (inactive); in assay [3], -41% (inactive); in assay [8], 13.1% (inactive); in assay [9], 11.6% (inactive). Moreover, in assay [2], the inhibition of aggregation is 9.7% (inactive). The nuclei count in assay [2] came out at 102%; in assay [3] it was 107%. Moreover, the fluorescence slope in assay [4] is -0.378 (inactive). Also, in [5], the NADPH fluorescence slope is -6.2e-05 (inactive). The slope in assay [6] was 0.00431 (inactive). The compound was called inactive in [7].
Take `O=C(Nc1nnc(C2CCCC2)s1)C1CCN(S(=O)(=O)c2ccc(Cl)cc2)CC1`: the cell count in [1] came out at 349. Moreover, the inhibition was 0% (inactive) in assay [1], -83.1% (inactive) in assay [3], 13.4% (inactive) in assay [8] and 6.21% (inactive) in assay [9]. The inhibition of aggregation in assay [2] is 18.7% (inactive). The figures for the nuclei count in assay [2] and in assay [3] were 85.1% and 104%, respectively. Moreover, the fluorescence slope in [4] was -0.345 (inactive). Besides, the NADPH fluorescence slope in assay [5] was -1.7e-05 (inactive). Further, the slope in assay [6] was 0.00671 (inactive). Moreover, the compound was classed as inactive in assay [7].
Turning to `CC1(C)CC(=O)C(C=NC(CCC(N)=O)C(=O)O)=C(O)C1` (stereo unspecified), in [1], the cell count was 520. In addition, the inhibition was -22.3% (inactive) in assay [1], 54.4% (active) in assay [3], 13.3% (inactive) in [8] and 13.8% (inactive) in [9]. Besides, the inhibition of aggregation in [2] was -15.6% (inactive). Moreover, the nuclei count in [2] amounted to 113%; in assay [3], 93.1%. For the same compound, the fluorescence slope in assay [4] is -0.382 (inactive). Also, the NADPH fluorescence slope in assay [5] was -1e-05 (inactive). Also, the slope in [6] was 0.00504 (inactive). Besides, in [7], the call was inactive.
In the case of `CN(C)C(=O)CN(C)S(=O)(=O)c1ccc(Cl)cc1`, the cell count in assay [1] worked out at 447. The inhibition in assay [1] is 8.7% (inactive); in [3], -2.4% (inactive); in assay [8], 7.26% (inactive); in [9], 6.1% (inactive). Besides, in assay [2], the inhibition of aggregation was 10.6% (inactive). Also, the figures for the nuclei count in assay [2] and in assay [3] were 93.2% and 113%, respectively. Further, the fluorescence slope in [4] was -0.416 (inactive). For the same compound, in assay [5], the NADPH fluorescence slope is -1.2e-05 (inactive). In assay [6], the slope is 0.00557 (inactive). The compound was called inactive in assay [7].
For `Cc1cn(C2CC3OCC3O2)c(=O)[nH]c1=O` (stereo unspecified), in assay [1], the cell count was found to be 381. Also, the inhibition in assay [1] is 2.5% (inactive); in [3], 30.5% (inactive); in assay [8], -0.457% (inactive); in assay [9], 5.51% (inactive). Besides, in assay [2], the inhibition of aggregation is 0.6% (inactive). Further, the nuclei count in [2] is 98.5%; in assay [3], 98.4%. Also, in assay [4], the fluorescence slope was -0.399 (inactive). For the same compound, in assay [5], the NADPH fluorescence slope was 1.2e-05 (inactive). In addition, the slope in assay [6] is 0.00591 (inactive). The compound was classed as inactive in assay [7].
On to `COc1cccc(N2C(=O)N(c3ccccc3Cl)C3CS(=O)(=O)CC32)c1` (stereo unspecified), for which the cell count in assay [1] was found to be 366. Further, the inhibition in assay [1] was -0.4% (inactive); in [3] it was -47.6% (inactive); in assay [8], 15.6% (inactive); in assay [9], 20% (inactive). The inhibition of aggregation in assay [2] was -6% (inactive). For the same compound, the nuclei count was determined as 118% in assay [2] and 122% in assay [3]. Besides, in assay [4], the fluorescence slope is -0.336 (inactive). Moreover, the NADPH fluorescence slope in assay [5] is -1.8e-05 (inactive). In assay [6], the slope is 0.00497 (inactive). In assay [7], the call was inactive.
